In the library only some 3.4% were active in any assay of this set; here they are far more common.
MEKK2mut PB1 HTS – signal of MEK5 binding to mutant human MEKK2 PB1 domain. bead flow cytometry, Alexa488-MEK5 binding to MEKK2 mutant. percent response, % at 10 µM. hit rate 0.35% among 290,000. AID 1530; in the data active means percent response above about 24%, passing the limit was not always enough
VIM-2 inh – blocks Pseudomonas aeruginosa VIM-2 metallo-beta-lactamase. hit rate 0.89% among 290,000. inhibition, % at 5.6 µM. purified VIM-2, nitrocefin hydrolysis, epi-absorbance fluorescence;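 active means inhibition above the mean of all tested compounds plus 3 SD, cutoff set per screening run, cut at about 7.5% in these data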;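 further: red hydrolysis product quenches plate fluorescence so inhibitors raise well fluorescence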
IMP-1 inhibitor – inhibitors of Pseudomonas aeruginosa IMP-1 metallo-beta-lactamase; hit rate 0.45% among 290,000; inhibition, % at 5.6 µM; purified IMP-1, nitrocefin hydrolysis, epi-absorbance fluorescence; AID 1556;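 active means inhibition above the mean plus 3 SD of all compounds in the same screening run, cut at about 4.5% in these data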
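Assay system: purified IMP-1; Quantity: IMP-1 0.2 nM before substrate addition; Medium: HEPES buffer pH 7.1 with ZnSO4 and Brij 35; Incubation: 15 min enzyme–compound preincubation, then 25 min nitrocefin reaction, 25 °C; Signal: fluorescence quenching readout, ex 480/em 530 nm; Controls: DMSO with and without IMP-1; Repeats: singlicate testing.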
MEKK3 PB1 HTS – modulators (inhibitors or enhancers) of MEK5 binding to human MEKK3 PB1 domain. Q99759. hit rate 1.4% among 290,000. bead-based flow cytometry, Alexa488-MEK5 binding to MEKK3; actives lie on both sides; 0 = blocked by unlabeled MEK5, 100 = vehicle. binding response (% of control), % at 10 µM;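 active means binding response more than 3 SD above or below the average of its plate-row segment, actives on both sides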;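 further: Alexa488 bead fluorescence after subtracting the streptavidin-only scavenger bead signal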
Target sequence (Q99759 whole entry, looked up, the tested form may be a part): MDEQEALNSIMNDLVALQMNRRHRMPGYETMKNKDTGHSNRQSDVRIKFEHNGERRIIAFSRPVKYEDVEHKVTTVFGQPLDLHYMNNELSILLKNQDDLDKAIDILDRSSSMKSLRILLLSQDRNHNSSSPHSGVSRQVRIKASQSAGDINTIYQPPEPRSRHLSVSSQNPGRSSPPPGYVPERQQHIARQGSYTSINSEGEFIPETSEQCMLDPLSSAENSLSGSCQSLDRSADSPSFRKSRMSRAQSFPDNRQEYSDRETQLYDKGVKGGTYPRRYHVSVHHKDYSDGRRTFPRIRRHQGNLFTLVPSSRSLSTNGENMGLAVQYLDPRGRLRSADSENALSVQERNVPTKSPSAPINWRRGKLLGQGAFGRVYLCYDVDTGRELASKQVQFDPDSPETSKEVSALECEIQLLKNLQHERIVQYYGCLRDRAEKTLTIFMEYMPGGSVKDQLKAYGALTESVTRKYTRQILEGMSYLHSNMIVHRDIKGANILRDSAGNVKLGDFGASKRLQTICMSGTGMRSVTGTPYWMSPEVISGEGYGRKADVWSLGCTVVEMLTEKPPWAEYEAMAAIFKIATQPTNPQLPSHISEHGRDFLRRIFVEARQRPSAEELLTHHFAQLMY
MEKK2 WT-MEK5 – raises or lowers MEK5 binding to wildtype human MEKK2 PB1 domain. bead flow cytometry, Alexa488-MEK5 binding to MEKK2 WT; actives lie on both sides. binding response (% of control), % at 10 µM. hit rate 1.1% among 290,000; in the data active means binding response below about 67% or above about 130%
Numbers stand for hits; – = inactive; · = no result shown.

SMILES | MEKK2mut PB1 HTS | VIM-2 inh | IMP-1 inhibitor | MEKK3 PB1 HTS | MEKK2 WT-MEK5
O=C(NCc1ccccc1)c1ccc(Cn2cc(C(F)(F)F)ccc2=O)cc1 | – | – | – | – | –
CC(=O)N1c2ccc(S(=O)(=O)N3CCC(C(=O)NC4CCCCC4)CC3)cc2CC1C (stereo not drawn) | – | – | – | – | –
CCOCCCn1c(=N)c(S(=O)(=O)c2ccccc2)cc2c(=O)n3cc(C)ccc3nc21 | – | 11 | – | – | –
COC(=O)c1c(C)oc2c1cc(NS(=O)(=O)c1ccc(C(=O)O)cc1)c1ccccc12 | – | – | 7.3 | – | –
Cc1cc(C)n2cc(CSc3nc4ccccc4s3)nc2n1 | – | 10 | – | – | –
COc1cc(/C=C2\CCC/C(=C\c3ccc(O)c(OC)c3)C2=O)ccc1O | – | 11 | – | – | –
Fc1cnc(N2CCOCC2)nc1N1CCOCC1 | – | – | – | – | –
CN(C)/C=C1/C=C(c2ccccc2)OC1=O | – | – | – | – | –
C[C@]12CCC(=O)C=C1CC[C@@H]1[C@@H]2CC[C@@]2(C)[C@H]1CC[C@]2(O)C(=O)CO | – | – | – | – | –
CCOc1ccccc1N(CC(=O)NC1CCCCC1)S(=O)(=O)c1ccc(C)cc1 | – | – | – | – | –
CCN1CCN(C(=O)c2cc3c(=O)oc4ccc(C)cc4c3s2)CC1 | – | 8.4 | – | – | –
COc1cc(NC(=O)c2cc3sccc3n2C)cc(OC)c1 | – | – | 6.4 | – | –
CCC(=O)Nc1ccc(OC)cc1OC | – | – | – | – | –
Cc1[nH]ccc(=O)c1OCc1c(Cl)cccc1Cl | – | – | – | – | –
COc1cc(/C=N/NC(=O)c2csc3c2CCCC3)cc(OC)c1O | – | – | – | – | –
CC1CCCN(c2nc3c(c(=O)n(C)c(=O)n3C)n2CCSc2nc3ccccc3o2)C1 (stereo not drawn) | – | – | – | – | –
CCOC(=O)COc1c(OC)cc(Cl)cc1C1Nc2ccccc2C(=O)N1c1cccc(C)c1 (stereo not drawn) | – | – | 5.6 | – | –
CC(=O)NNC(=O)c1sc(=S)n2c1[nH]c(=O)c1sccc12 | – | 23 | – | – | –
CC(C)C(=O)Nc1sc2c(c1C#N)CCCCC2 | – | – | – | – | –
Cc1onc(-c2ccccc2Cl)c1C(=O)NCC(=O)O | – | – | – | – | –
CCOC(=O)N1CCN(S(=O)(=O)c2ccc(C(=O)N(CCN(CC)CC)c3nc4ccc(C)cc4s3)cc2)CC1 | – | – | – | – | –
CC1Cc2ccccc2N1C(=O)CSc1nnc(NC(=O)Cc2cccs2)s1 (stereo not drawn) | – | – | – | – | –
COc1ccc(N2C(=O)[C@@H]3[C@H](C2=O)[C@H]2c4ccccc4C=CN2[C@@H]3C(=O)Nc2ccccc2)cc1 | – | – | 42 | – | –
Cc1ccc(-c2c(C(=O)Nc3ccccc3C)c(C)[nH]c(=S)c2C#N)o1 | – | – | 5.7 | – | –
CC(C)c1ccc(/C=C/C(=O)Nc2ccc(CN3CCOCC3)cc2)cc1 | – | – | – | – | –
SMILES | MEKK2mut PB1 HTS | VIM-2 inh | IMP-1 inhibitor | MEKK3 PB1 HTS | MEKK2 WT-MEK5
O=C(NC1CCCC1)c1cnn2c(C(F)(F)F)cc(-c3ccco3)nc12 | – | 17 | – | – | –
c1ccc(-c2nn3cnnc3c3ccccc23)cc1 | – | 11 | – | – | –
CN1C(=O)N(C)c2cccc3cccc1c23 | – | 9.3 | – | – | –
COc1ccc(NC(=O)c2ccc3c(SCC(=O)O)c4c(nc3c2)CCCC4)cc1Cl | – | – | – | – | –
Cc1cc(C)nc(N2CCC(C(=O)Nc3ccc4c(c3)CCC4)CC2)n1 | – | – | – | – | –
CCCc1ccc2oc(C(=O)N(C)Cc3cnccn3)c(C)c2c1 | – | – | – | – | –
O=c1c(Cl)c(O)c2cccc3c4ccccc4n1c23 | – | 9.4 | – | – | –
O=C(Nc1cccc2ncccc12)c1cc2ccccc2o1 | – | – | – | – | –
CCOC(=O)c1c(N)sc2c1CCSC2 | – | – | 14 | – | –
